Published values collected from several papers.

Cc1c(Cc2ccccc2)c(=O)oc2c(C)c(OCC(=O)NN=Cc3ccco3)ccc12 — viability (PC-3; cell growth or viability, MTT; 250 µg/mL): 11.1%
CCCCCCCCCCCCCCCCOP(=O)([O-])OCC[N+](C)(C)C — IC50 (Leishmania donovani; parasite growth, resazurin; promastigote): 1970 nM
COc1cccc2c1C(=O)c1c(O)c3c(c(O)c1C2=O)C[C@@](O)(C(=O)CO)C[C@@H]3O[C@H]1C[C@H](N)[C@H](O)[C@H](C)O1 — viability (A549; cell growth or viability, MTT; 25 µg/mL, 48 h, serum-free): 38.2%
O=C(NC(=S)Nc1ccccn1)c1ccco1 — IC50 (Leishmania donovani; parasite growth, resazurin; promastigote): 2300 nM
C=CC(=O)NC1CCN(c2ncc3ncnc(Nc4ccc(Oc5ccc6c(c5)ncn6C)c(C)c4)c3n2)CC1 — EC50 (NCI-H2170; cell growth or viability): 38 nM
O=C(NC(=S)Nc1ccccc1O)c1ccco1 — IC50 (Leishmania donovani; parasite growth, resazurin; promastigote): 2460 nM
Cc1c(Cc2ccccc2)c(=O)oc2c(C)c(OCC(=O)NN=Cc3ccc(Cl)cc3)ccc12 — viability (PC-3; cell growth or viability, MTT; 250 µg/mL): 29%
O=C(NC(=S)Nc1cccc(O)c1)c1ccco1 — IC50 (Leishmania donovani; parasite growth, resazurin; promastigote): 480 nM
O=C1O[C@H]([C@@H](O)CO)C(O)=C1O — IC50 (ABTS scavenging): 350000 nM
O=C(C=Cc1ccccc1)Nc1cccc(-c2ccnc(N3CCC(O)CC3)c2)c1 — inhibition (A549; cell growth or viability, MTT; 5 µM): 54.8%
Cc1c(C)c2c(c(C)c1O)CCC(C)(C(=O)O)O2 (stereo not shown) — IC50 (ABTS scavenging): 160000 nM
CCCOc1ccc2c(C)c(CC)c(=O)oc2c1C — viability (PC-3; cell growth or viability, MTT; 250 µg/mL): 26.3%
Cc1cccc(/C=C/C(=O)Nc2cccc(-c3ccnc(N4CCC(CO)CC4)c3)c2)c1 — inhibition (A549; cell growth or viability, MTT; 5 µM): 52.9%
O=C1O[C@H]([C@@H](O)CO)C(O)=C1O — IC50 (ABTS scavenging, absorbance; 30 min): 11300 nM
C=CCNC(=S)NNC(=O)COc1ccc2c(C)c(CC)c(=O)oc2c1C — viability (PC-3; cell growth or viability, MTT; 31.25 µg/mL): 99.9%
O=C(NC(=S)Nc1ccccn1)c1cccs1 — IC50 (Leishmania donovani; parasite growth, resazurin; promastigote): 1260 nM
